LMPTP inh = LMPTP phosphatase inhibitors, primary screen, biochemical, fluorescence intensity, uHTS; Low molecular weight phosphotyrosine protein phosphatase (Homo sapiens), P24666; 360,000 tested, 0.22% active; inhibition, % at 20 µM; recombinant LMPTP-A, OMFP fluorogenic substrate; AID 651560, 2012;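 active = compounds that cut the enzyme signal by at least half of the control window in the single-dose screen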;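 note: plate controls were DMSO wells with enzyme plus substrate for no effect and substrate without enzyme for full effect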
Target sequence (P24666 whole entry, looked up): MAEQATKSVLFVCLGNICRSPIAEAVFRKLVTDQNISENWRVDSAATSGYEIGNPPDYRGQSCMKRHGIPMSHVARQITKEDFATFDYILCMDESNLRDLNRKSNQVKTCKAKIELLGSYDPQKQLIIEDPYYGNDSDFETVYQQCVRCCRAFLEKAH
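Material: LMPTP-A; amount: 0.625 nM enzyme; doses: single 20 µM dose; times: reaction 50 min, room temperature, dark; technique: fluorescence intensity of OMFP turnover product; benchmarks: no-enzyme and uninhibited controls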
Scp-1 inhibitor = Scp-1 phosphatase inhibitors, primary screen, biochemical, colorimetric, uHTS; Carboxy-terminal domain RNA polymerase II polypeptide A small phosphatase 1 (Homo …; Recombinant Scp1, phosphopeptide, malachite green phosphate absorbance; inhibition, % at 20 µM; 340,000 tested, 0.88% active;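 active = inhibition above about 50% at 20 µM, limit read from the data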;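 note: plate controls were DMSO wells with enzyme for no effect and wells lacking enzyme for full effect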
Target sequence (Q9GZU7 76-261 limits assumed): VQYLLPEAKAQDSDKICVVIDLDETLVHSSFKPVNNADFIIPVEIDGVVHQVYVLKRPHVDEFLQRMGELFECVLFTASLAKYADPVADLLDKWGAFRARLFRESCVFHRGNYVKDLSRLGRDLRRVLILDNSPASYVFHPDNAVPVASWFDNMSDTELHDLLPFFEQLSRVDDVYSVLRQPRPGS
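Test system: SCP-1 phosphatase catalytic domain, residues 76-261 | Compound dosing: One concentration, 20 µM, with 1.0% DMSO | Schedule: 45 min room-temperature reaction, 5 min colour, 30 min stabiliser | Detection: Absorbance at 630 nm | Read-out basis: % inhibition of SCP-1 phosphate liberation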
DNMT1 inh = human DNMT1 methyltransferase inhibitors, primary screen, biochemical, molecular beacon, fluorescence, HinP1I cleavage, uHTS; DNA (cytosine-5)-methyltransferase 1 (Homo sapiens), P26358; inhibition (reported as % activation of signal), % at 10 µM; 360,000 tested, 0.83% active; AID 588458, 2011; in the data active = inhibition above about 50%
STEP block = STEP phosphatase inhibitors, primary screen, biochemical, fluorescence intensity, uHTS; 360,000 tested, 0.25% active; AID 588621, 2011; inhibition, % at 20 µM; recombinant STEP, OMFP fluorogenic substrate; Tyrosine-protein phosphatase non-receptor type 5 (Homo sapiens), P54829;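 active = inhibition at 20 µM, scaled per plate between control wells, above about 37%, limit read from the data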;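 note: 0% = DMSO with enzyme and substrate and 100% = substrate only without enzyme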
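material = STEP tyrosine phosphatase | reagent = fluorogenic phosphatase substrate OMFP at 25 µM final | doses = single compound dose of 20 µM, 1% DMSO final | schedule = 20 min reaction, room temperature, in the dark | measured by = fluorescence, 480/540 nm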
SUMO1-SIM PPI = modulators of SUMO1 protein-protein interactions, primary screen, biochemical, uHTS. inhibition, % at 20 µM. Small ubiquitin-related modifier 1 (Homo sapiens), P63165. 360,000 tested, 0.33% active. AID 602429, 2012. SUMO1 binding to a labelled peptide, TR-FRET, 1 h; in the data active = inhibition above about 37%
Target sequence (P63165 whole entry, looked up): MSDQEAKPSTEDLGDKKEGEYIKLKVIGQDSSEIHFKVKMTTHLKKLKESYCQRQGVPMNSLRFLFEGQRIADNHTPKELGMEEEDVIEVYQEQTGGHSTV
CFTR F508del cor = F508del CFTR correction, initial screen, CFBE line, single point; activity (quench increase), % at 7.58 µM; CFBE cells, YFP halide quenching; stimulated with forskolin plus potentiator P3; % fluorescence drop versus neutral controls; 350,000 tested, 0.36% active;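 active = mean added fluorescence quench of at least 8% versus neutral control, with both replicates also reaching 8%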;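 note: cells transiently co-express mutant CFTR-F508del with the halide-sensitive YFP; corrector assay measuring rescue of mutant channel to the surface after 24 h compound exposure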
* marks the source's active call; other numbers are inactive results; . = no result shown. Only some compounds are listed: those with a hit (about 1.6% of all), similar ones and a draw of the others.

SMILES	LMPTP inh	Scp-1 inhibitor	DNMT1 inh	STEP block	SUMO1-SIM PPI	CFTR F508del cor
COc1ccc(-c2ccccc2[C@H]2[C@@H](CO)N(C(=O)C3CCOCC3)[C@H]2C#N)cc1	.	.	.	.	.	5
O=C(CSc1nnc(CNC(=O)c2ccccc2F)o1)NC1CCCCC1	0	-2	4	-2	38*	1
NC1=C(Cl)C(=O)c2ccc(S(N)(=O)=O)cc2C1=O	6	0	80*	9	6	-4
Cc1ccc(-c2ccc3c(c2)O[C@H](CN(C)Cc2ccccn2)[C@@H](C)CN([C@@H](C)CO)S3(=O)=O)cc1	.	.	.	.	.	12*
O=C(ONc1ccc(N=NC(=O)c2ccccc2O)cc1)c1ccccc1	22	91*	4	-1	-18	.
C=C(C)C(=O)Nc1cccc(C2=NOC3(C2)C[C@H](C(N)=O)N(C(=O)CC#N)C3)c1 (stereo partly specified)	.	57*	.	.	.	.
O=c1cc(-c2ccc(O)c(-c3c(O)cc(O)c4c(=O)cc(-c5ccc(O)cc5)oc34)c2)oc2cc(O)cc(O)c12	1	3	30	-3	39	3
COc1ccc(NC(=O)NC2(C(=O)N3CCN4CCCC4C3)CCCCC2)cc1 (stereo unspecified)	-1	-7	0	-1	2	0
NC(=O)NC(=O)COC(=O)c1ccc(OC(F)(F)F)cc1	0	1	2	0	-2	1
COc1ccc2c3c([nH]c2c1)[C@H](CO)N(Cc1cc(F)ccc1F)CC31CCN(C(C)=O)CC1	.	.	.	.	.	1
CCn1c(SCC(=O)Nc2ccc3c(c2)c2ccccc2n3CC)nnc1-c1ccco1	15	74*	96*	0	26	.
COc1ccc(CCn2c(=N)c(C(=O)NCc3ccco3)cc3c(=O)n4ccccc4nc32)cc1	60*	15	35	7	-7	.
CC(=O)c1c(C)[nH]c(C(=O)OCC(=O)NCc2ccc(Cl)cc2)c1C	0	-1	-7	0	2	12*
Cc1nc(N=Nc2ccc(O)cc2)n[nH]1	-1	81*	0	1	-33	2
O=C1C(Nc2ccccc2)=C/C(=N/S(=O)(=O)c2cccs2)c2ccccc21	8	-4	68*	2	32	.
COc1ccc(NC(=O)c2ccc(NC(=O)c3nc4nccc(C)n4n3)cc2)cc1	0	-7	3	-3	1	27*
CCn1cc(C(=O)NCc2ccc3c(c2)OCO3)c(=O)c2cc(F)c(N3CCN(C(=O)c4ccco4)CC3)cc21	53*	9	-16	5	8	.
CCc1nc(N)nc(N)c1-c1ccc(Cl)c([N+](=O)[O-])c1	47	4	2	0	-14	9.1*
CC(=O)c1c(C)oc2ccc(NS(=O)(=O)c3ccc(C)cc3)cc12	3	-4	3	0	-1	0
COC(=O)Cc1c(O)ccn(Cc2ccc(Cl)c(Cl)c2)c1=O	-1	-1	-1	-1	14	14*
CCC(=O)Nc1ccc2c(c1)C(=O)N(C)C[C@@H](OC)[C@@H](C)CN(CC1CCOCC1)[C@@H](C)CO2	.	.	.	.	.	4
O=C1c2ccc3c4c(ccc(c24)C(=O)N1CCCCO)C(=O)N(CCCCO)C3=O	1	-8	20	2	1	18*
CC1=CC(C)[C@@H]2COC(c3ccc(O)cc3)[C@H]1C2C (stereo partly specified)	1	-7	-16	1	0	0
C[C@H]1CN([C@@H](C)CO)S(=O)(=O)c2ccc(Br)cc2O[C@@H]1CN(C)C(=O)C1CCC1	.	.	.	.	.	-2
O=C(O)CN1C(=O)/C(=C\c2cc(Br)ccc2OCc2ccc(Cl)cc2Cl)SC1=S	67*	31	95*	15	78*	.
SMILES	LMPTP inh	Scp-1 inhibitor	DNMT1 inh	STEP block	SUMO1-SIM PPI	CFTR F508del cor
COc1ccc(Cc2c(C(C)(C)C)nc3ccc(Cl)cn23)c(C)c1	4	.	104*	2	-4	2
Cc1ccc(-c2ccc3c(c2)O[C@@H](CN(C)C(=O)Nc2ccc(F)cc2)[C@@H](C)CN([C@@H](C)CO)S3(=O)=O)cc1	.	.	.	.	.	8.5*
COCOc1cccc(CN2CCC2(C)C(=O)Nc2ccc(C)c(O)c2)c1 (stereo unspecified)	-2	.	1	-2	7	8.8*
C[C@H](CO)N1C[C@H](C)[C@@H](CN(C)C(=O)c2ccncc2)OCCCC[C@H](C)Oc2ccc(NS(=O)(=O)c3ccccc3)cc2C1=O	.	.	.	.	.	-3
N=C1/C(=C/c2cccn2CCOc2ccccc2)C(=O)N=C2SC=C(c3ccccc3)N12	4	-16	-10	0	1	13*
CC1C2CCC(C2)C1OC(=O)c1ccccc1C(=O)O (stereo unspecified)	-1	.	4	-4	2	9.4*
CN(C)C(=O)c1cccc(-c2cnc3c(NC=O)cc(-c4ccccc4N(C)C)cn23)c1	-4	.	141*	-67	-4	0
C[C@H]1CN([C@@H](C)CO)C(=O)c2cc(/C=C/c3ccccc3)cnc2O[C@@H]1CN(C)C(=O)C1CCCCC1	.	.	.	.	.	-3
CCOC(=O)c1sc2nc(OCCN3CCOCC3)cc(C)c2c1N	57*	.	.	.	10	-1
COc1ccccc1-c1cn(CC[C@H]2CC[C@H](NC(=O)C3CCC3)[C@H](CO)O2)nn1	.	.	.	.	.	0
NC(=O)c1ccsc1NC(=O)c1cc(=O)c2ccccc2o1	9	10	-2	4	63*	-3
Nc1c(N2CCCC2)cc(Cl)c2nonc12	8	-6	78*	4	37	.
CC(=O)Nc1ccc(C=NNc2nnc(NN=Cc3ccc(NC(C)=O)cc3)c3ccccc23)cc1	3	1	-31	19	40*	-4
O=C1c2ccc3c4c(ccc(c24)C(=O)N1c1ccc(O)cc1)C(=O)N(c1ccc(O)cc1)C3=O	5	3	13	0	88*	2
Cc1cccc(NC(=O)CSc2nc(N)c(NC(=O)c3ccccc3F)c(=O)[nH]2)c1	0	-2	1	-1	11	2
COc1cccc(S(=O)(=O)N[C@@H]2C=C[C@H](CC(=O)NCc3ccncc3)O[C@@H]2CO)c1	.	.	.	.	.	0
CCCCn1c(N)c(-c2nc3ccccc3s2)c2c([N+](=O)[O-])nn(C)c(=O)c21	1	3	-14	3	-4	.
O=C(N/N=C/c1ccccc1OC(F)F)c1cc(-c2ccncc2)nc2ccccc12	1	-6	-1	0	-15	9.5*

Screening data as filed in PubChem BioAssay.
